Among the data in ChEMBL document CHEMBL5338825, “Structure-Based Discovery of Inhibitors of the SARS-CoV-2 Nsp14 N7-Methyltransferase” (J Med Chem, 2023) are IC50, inhibition and CAC values, retold here.

The target in series [1] is Replicase polyprotein 1ab (Severe acute respiratory syndrome coronavirus 2, UniProt P0DTD1). The series can be described thus: Inhibition of N-terminal 6His/SUMO-tagged SARS-CoV-2 NSP14 expressed in Escherichia coli Rosetta 2 (DE3) PlysS cells using 5'GpppACCCCCCCCC-Biotin 3' and 3H-SAM as substrates incubated for 30 mins by TopCount scintillation proximity assay. Background: SPA uses beads or plates that emit light when radiolabelled molecules are held near them.

In series [2] the target is Replicase polyprotein 1ab (Severe acute respiratory syndrome coronavirus 2) (UniProt P0DTD1). The series can be described thus: Inhibition of N-terminal 6His/SUMO-tagged SARS-CoV-2 NSP14 expressed in Escherichia coli Rosetta 2 (DE3) PlysS cells using 5'GpppACCCCCCCCC-Biotin 3' and 3H-SAM as substrates at 100 uM incubated for 30 mins by TopCount scintillation proximity assay relative to control.

Series [3] has the same target. The series can be described thus: Irreversible covalent inhibition of N-terminal 6His/SUMO-tagged SARS-CoV-2 NSP14 expressed in Escherichia coli Rosetta 2 (DE3) PlysS cells using 5'GpppACCCCCCCCC-Biotin 3' and 3H-SAM as substrates assessed as adduct formation at 500 uM measured upto 18 hrs by mass spectrometric analysis. In short, it runs like this:
(§1)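 1 μM enzyme held alone or with 50 or 500 μM compound at room temperature. Sampled at 0, 2, 4, 8 and 18 h by QTof MS in 0.05% formic acid; intact mass deconvoluted from 700–1400 m/z.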

Series [4] has the same target. The series can be described thus: Irreversible covalent inhibition of N-terminal 6His/SUMO-tagged SARS-CoV-2 NSP14 expressed in Escherichia coli Rosetta 2 (DE3) PlysS cells using 5'GpppACCCCCCCCC-Biotin 3' and 3H-SAM as substrates assessed as adduct formation at 50 uM measured upto 18 hrs by mass spectrometric analysis. Put shortly: as §1
Series [5] deals with Bacteria. The series can be described thus: Inhibition of beta-lactamase AmpC (unknown origin) pre-incubated with compound for 5 mins followed by substrate addition and measured after 1.5 mins by absorbance based plate reader analysis. Particulars: time 6.5 min. Put shortly: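 AmpC at 2 nM preincubated 5 min with compound at room temperature in 50 mM KPi, pH 7.0, with 1% v/v DMSO. Started with 50 μM CENTA (read at 405 nm) or 50 μM nitrocefin (read at 490 nm), monitored 1 min 30 s. Initial rate taken as % of DMSO control. Top concentration in triplicate; eight-point half-log curves in triplicate where inhibition exceeded 40%.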

Series [6] addresses Replicase polyprotein 1ab (Severe acute respiratory syndrome coronavirus 2) (UniProt P0DTD1). The series can be described thus: Inhibition of N-terminal 6His/SUMO-tagged SARS-CoV-2 NSP14 expressed in Escherichia coli Rosetta 2 (DE3) PlysS cells using 5'GpppACCCCCCCCC-Biotin 3' and 3H-SAM as substrates at 30 to 50 uM incubated for 30 mins by TopCount scintillation proximity assay relative to control. The note with it: dose 30-50 µM.

For series [7] the target is unchanged. Description: Non-covalent inhibition of N-terminal 6His/SUMO-tagged SARS-CoV-2 NSP14 expressed in Escherichia coli Rosetta 2 (DE3) PlysS cells using 5'GpppACCCCCCCCC-Biotin 3' and 3H-SAM as substrates incubated for 30 mins by TopCount scintillation proximity assay. In short, it runs like this:
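Radiometric N7-MTase assay tracking [3H]-methyl transfer from SAM onto the cap of […] RNA, run with 0.01% v/v Triton X-100. Concentration–response in triplicate to give IC50.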

Series [8] is filed under the species Homo sapiens. The series can be described thus: Inhibition of MDH (unknown origin) using oxaloacetic acid as substrate preincubated with compound for 5 mins followed by substrate addition and measured after 1.5 min in the presence of NADH by absorbance based plate reader analysis. The note with it: time 6.5 min. Put shortly:
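MDH assay at room temperature in 50 mM KPi, pH 7.0, with 1% v/v DMSO final. Compound preincubated 5 min with 2 nM enzyme. Reaction started with 200 μM NADH plus 200 μM oxaloacetic acid, and absorbance followed at 340 nm for 1 min 30 s. Initial rate divided by the DMSO control rate. Single top concentration in triplicate; eight-point half-log curves in triplicate where inhibition exceeded 40%.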

Series [9] is described as follows: Aggregation property of the compound in KPi buffer at pH 7.0 assessed as formation of colloid-like particles by dynamic light scattering analysis. Type of series: physicochemical. Put shortly:
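Compounds diluted as 8-point half-log series in filtered 50 mM KPi, pH 7.0, with 1% v/v DMSO final. Particles detected by dynamic light scattering, triplicate at each concentration. CAC taken as the intersection of separate nonlinear fits to aggregating (>10^6 scattering intensity) and non-aggregating data.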

Series [10] addresses Replicase polyprotein 1ab (Severe acute respiratory syndrome coronavirus 2) (UniProt P0DTD1). The series can be described thus: Irreversible covalent inhibition of N-terminal 6His/SUMO-tagged SARS-CoV-2 NSP14 expressed in Escherichia coli Rosetta 2 (DE3) PlysS cells using 5'GpppACCCCCCCCC-Biotin 3' and 3H-SAM as substrates assessed as adduct formation incubated for 2 hrs by mass spectrometric analysis. In short, it runs like this: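 Nsp14 incubated with 20-fold molar excess of compound for 2 h at 20 °C, then taken into 0.1% formic acid. Separated by HPLC on a 5–95% acetonitrile/water gradient and analysed by ESI time-of-flight MS for protein mass shift.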

The target is the same in series [11]. Description: Competitive inhibition of N-terminal 6His/SUMO-tagged SARS-CoV-2 NSP14 expressed in Escherichia coli Rosetta 2 (DE3) PlysS cells using 5'GpppACCCCCCCCC-Biotin 3' and 3H-SAM as substrates at increasing concentration incubated for 30 mins by TopCount scintillation proximity assay. In short, it runs like this: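 Competition pattern read from IC50 shifts. […] Separately, SAM fixed at 1.25 μM (5× Km) with RNA varied up to 0.5 μM (10× Km). A linear rise of IC50 with substrate concentration was taken as competitive inhibition.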

Series [12] shares this target. Description: Inhibition of N-terminal 6His/SUMO-tagged SARS-CoV-2 NSP14 expressed in Escherichia coli Rosetta 2 (DE3) PlysS cells using 5'GpppACCCCCCCCC-Biotin 3' and 3H-SAM as substrates at 300 uM incubated for 30 mins by TopCount scintillation proximity assay relative to control.
Series [13] shares this target. The series can be described thus: Reversible inhibition of N-terminal 6His/SUMO-tagged SARS-CoV-2 NSP14 expressed in Escherichia coli Rosetta 2 (DE3) PlysS cells using 5'GpppACCCCCCCCC-Biotin 3' and 3H-SAM as substrates at increasing concentration incubated for 30 mins by TopCount scintillation proximity assay.
For series [14], the species on record is Homo sapiens. Description: Inhibition of MDH (unknown origin) using oxaloacetic acid as substrate preincubated with compound for 5 mins followed by substrate addition and measured after 1.5 min in the presence of NADH and 0.01% Triton-X 100 by absorbance based plate reader analysis. The note with it: time 6.5 min. Put shortly:
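Detergent-reversal MDH assay: 50 mM KPi, pH 7.0, with 1% v/v DMSO and 0.01% v/v Triton X-100. Enzyme at 2 nM preincubated 5 min with compound, then started with 200 μM NADH plus 200 μM oxaloacetate. A340 read for 1 min 30 s, rate normalised to DMSO control. Eight-point half-log curves in triplicate.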

SMILES strings stand for the structures. Activity calls are given as the source filed them. The rule behind the calls is not given here. A value given as a limit tells only on which side of the number the result lay.

In series [1], `C=CC(=O)NCCC(=O)N1CCC(C2C(=O)Nc3cc(Cl)ccc32)CC1` (stereo unspecified) gave a half-inhibitory concentration (IC50) of 32 µM. Also, the inhibition in series [2] is above 50%. Moreover, the inhibition entry in series [3] is “Active”.

Take `C=CC(=O)NCC(=O)C(=O)N1CCC(C2C(=O)Nc3cc(Cl)ccc32)CC1` (stereo unspecified): the IC50 in series [1] came to 7 µM. In series [4], the inhibition result is “Active”.

As to `Cn1c(=O)[nH]c2ncc(-c3cccc(C(=O)Nc4cccc(C#N)c4)c3)cc21`, the inhibition result in [5] and in series [8] was “inactive” in each case. Besides, in series [1], half-maximal inhibition (IC50) was put at 20 µM. Also, the inhibition in series [6] is above 50%. Moreover, the inhibition entry in [7] is “Active”. In [9], the CAC was 10 µM.

With `C=CC(=O)N(C)c1ccc(C(=O)Nc2ccc(-c3cn4ccsc4n3)cc2)cc1`, in series [1], 39 µM corresponded to half-maximal inhibition (IC50). Also, the inhibition in series [2] is above 50%. In [10], the inhibition result is “inactive”.

In the case of `Oc1ccccc1-c1ncnc2[nH]ccc12`, the inhibition result in [5], in series [11], in series [13] and in [8] was “Active” each time. In series [1], this compound showed an IC50 of 12 µM. In addition, the inhibition in series [12] was above 50%. Moreover, the inhibition result in series [14] was “inactive”.

One may read the IC50 as the concentration needed to halve the response being measured. In general, inhibition refers to the percentage by which the read-out fell short of the control.
